Experiment [1] concerns Rattus norvegicus. The experiment in a line: Androgenic activity in ORX rat model assessed as ventral prostate weight at 30 mg/kg, po administered 4 days relative to sham-treated control. The experiment is classed as functional, Prostate gland. The procedure, abridged:
(§1)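 Young (immature) rats castrated, left untreated one week, then dosed daily for four days (test agents orally; testosterone propionate subcutaneously). Untreated ORX and sham-operated rats as controls. Levator ani (anabolic) and ventral prostate (androgenic) weights normalised to body weight; activity % = (W/BW treated − W/BW ORX)/(W/BW sham − W/BW ORX) × 100; A50 = dose giving 50% activity.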

The subject of experiment [2] is Rattus norvegicus. Nature of the experiment: Anabolic activity in ORX rat model assessed as levator ani muscle weight at 30 mg/kg, po administered 4 days relative to sham-treated control. The experiment is classed as functional. The gist of the method: as §1
For experiment [3], the system named is Rattus norvegicus. Nature of the experiment: Androgenic activity in ORX rat model assessed as ventral prostate weight at 10 mg/kg, po administered 4 days relative to sham-treated control. The experiment is classed as functional, Prostate gland. The gist of the method: as §1
The subject of experiment [4] is Rattus norvegicus. The experiment in a line: Anabolic activity in ORX rat model assessed as levator ani muscle weight at 10 mg/kg, po administered 4 days relative to sham-treated control. The experiment is classed as functional. The gist of the method:
as §1

Experiment [5] deals with Rattus norvegicus. The experiment in a line: Anabolic activity in sc dosed ORX rat model assessed as dose required to induce 50% effect on levator ani muscle weight administered 4 days. The experiment is classed as functional. The gist of the method: as §1
The subject of experiment [6] is Rattus norvegicus. Nature of the experiment: Anabolic activity in sc dosed ORX rat model assessed as maximum effect on levator ani muscle weight administered 4 days relative to sham-treated control. The experiment is classed as functional. The procedure, abridged: as §1
The test system of experiment [7] is Rattus norvegicus. Nature of the experiment: Anabolic activity in ORX rat model assessed as levator ani muscle weight at 1 mg/kg, sc administered 4 days relative to sham-treated control. The experiment is classed as functional. The following applies: route subcutaneous. The gist of the method:
as §1

In experiment [8] the test system is Rattus norvegicus. Nature of the experiment: Androgenic activity in sc dosed ORX rat model assessed as dose required to induce 50% effect on ventral prostate weight administered 4 days. The experiment is classed as functional, Prostate gland. The gist of the method: as §1
The subject of experiment [9] is Rattus norvegicus. The experiment in a line: Androgenic activity in ORX rat model assessed as ventral prostate weight at 1 mg/kg, sc administered 4 days relative to sham-treated control. The experiment is classed as functional, Prostate gland. The conditions noted are these: route subcutaneous. The gist of the method: as §1
Experiment [10] relates to Rattus norvegicus. Nature of the experiment: Androgenic activity in sc dosed ORX rat model assessed as maximum effect on ventral prostate weight administered 4 days relative to sham-treated control. The experiment is classed as functional, Prostate gland. The procedure, abridged: as §1

Take `CN1C(=O)N(c2ccc(C#N)c(C(F)(F)F)c2)C(=O)[C@]1(C)c1ccc(O)cc1`: the results for the Activity in the experiment on Rattus norvegicus [1] and in the experiment on Rattus norvegicus [2] were 5% and -5%, respectively.

Turning to `COc1cc(N2C(=O)N(C)[C@](C)(c3ccc(O)cc3)C2=O)ccc1C#N`, the Activity was found to be 30% in the experiment with Rattus norvegicus [3] and 132% with Rattus norvegicus [4].

As to `CN1C(=S)N(c2ccc(Cl)c(Cl)c2)C(=O)C1(C)c1ccc(O)cc1` (racemic), the results for the Activity in the experiment on Rattus norvegicus [1] and in the experiment with Rattus norvegicus [2] were 0% and 13%, respectively.

For `CN1C(=S)N(c2ccc(C#N)c(C(F)(F)F)c2)C(=O)C1(C)c1ccc(O)cc1` (racemic), the Activity in the experiment on Rattus norvegicus [1] turned out to be 4%; in the experiment on Rattus norvegicus [2] it was 12%.

With `C=CCN1C(=O)N(c2ccc(C#N)c(C(F)(F)F)c2)C(=O)C1(C)c1ccc(O)cc1` (racemic), the Activity is recorded as -3% with Rattus norvegicus [1] and 15% in the experiment on Rattus norvegicus [2].

For the compound `C#CCN1C(=O)N(c2ccc(C#N)c(C(F)(F)F)c2)C(=O)C1(C)c1ccc(O)cc1` (racemic), the values for the Activity with Rattus norvegicus [1] and in the experiment with Rattus norvegicus [2] were 19% and 95%, respectively.

For the compound `CN1C(=O)N(c2ccc(Cl)c(Cl)c2)C(=O)C1(C)c1ccc(O)cc1` (racemic), the Activity in the experiment with Rattus norvegicus [1] was found to be 0%; in the experiment with Rattus norvegicus [2], 12%.

Take `CN1C(=O)N(c2ccc(C#N)c(C(F)(F)F)c2)C(=O)C1(C)c1ccc(O)cc1` (racemic): the values for the Activity in the experiment on Rattus norvegicus [1] and in the experiment on Rattus norvegicus [2] were 14% and 84%, respectively.

For `COc1cc(N2C(=O)N(C)C(C)(c3ccc(O)cc3)C2=O)ccc1C#N` (racemic), the Activity with Rattus norvegicus [1] is on record as 51%; in the experiment with Rattus norvegicus [2], 96%.

For the compound `Cc1c(N2C(=O)N(C)C(C)(c3ccc(O)cc3)C2=O)ccc(C#N)c1Cl` (racemic), the values for the Activity in the experiment with Rattus norvegicus [1] and in the experiment with Rattus norvegicus [2] were 12% and 82%, respectively.

As to `CCC(=O)O[C@H]1CC[C@H]2[C@@H]3CCC4=CC(=O)CC[C@]4(C)[C@H]3CC[C@]12C` [TESTOSTERONE PROPIONATE], the Activity with Rattus norvegicus [5] was determined as 0.3 mg/kg; with Rattus norvegicus [6], 130%; with Rattus norvegicus [7], 99%; with Rattus norvegicus [8] it was 0.2 mg/kg; in the experiment with Rattus norvegicus [9], 73%; in the experiment on Rattus norvegicus [10], 130%.

The values are drawn from ChEMBL document CHEMBL2176865, “Discovery of diarylhydantoins as new selective androgen receptor modulators” (J Med Chem, 2012).
